Measured values published in article PMC2853048 (Journal of medicinal chemistry, 2009).

Columns and labels:
human Gli1 = molecular target: T1, human Gli1 (Homo sapiens, UniProt P08151); test: Gli-mediated transcription reporter assay in C3H10T1/2 cells with exogenous Gli1; type: cell-based; conditions: for inhibition of Gli1-mediated transcription (Gli-reporter activity), in words: Gli1-transfected C3H10T1/2 cells, 24 h, 20 µM or 40 µM
T1 sequence (P08151 1-1106): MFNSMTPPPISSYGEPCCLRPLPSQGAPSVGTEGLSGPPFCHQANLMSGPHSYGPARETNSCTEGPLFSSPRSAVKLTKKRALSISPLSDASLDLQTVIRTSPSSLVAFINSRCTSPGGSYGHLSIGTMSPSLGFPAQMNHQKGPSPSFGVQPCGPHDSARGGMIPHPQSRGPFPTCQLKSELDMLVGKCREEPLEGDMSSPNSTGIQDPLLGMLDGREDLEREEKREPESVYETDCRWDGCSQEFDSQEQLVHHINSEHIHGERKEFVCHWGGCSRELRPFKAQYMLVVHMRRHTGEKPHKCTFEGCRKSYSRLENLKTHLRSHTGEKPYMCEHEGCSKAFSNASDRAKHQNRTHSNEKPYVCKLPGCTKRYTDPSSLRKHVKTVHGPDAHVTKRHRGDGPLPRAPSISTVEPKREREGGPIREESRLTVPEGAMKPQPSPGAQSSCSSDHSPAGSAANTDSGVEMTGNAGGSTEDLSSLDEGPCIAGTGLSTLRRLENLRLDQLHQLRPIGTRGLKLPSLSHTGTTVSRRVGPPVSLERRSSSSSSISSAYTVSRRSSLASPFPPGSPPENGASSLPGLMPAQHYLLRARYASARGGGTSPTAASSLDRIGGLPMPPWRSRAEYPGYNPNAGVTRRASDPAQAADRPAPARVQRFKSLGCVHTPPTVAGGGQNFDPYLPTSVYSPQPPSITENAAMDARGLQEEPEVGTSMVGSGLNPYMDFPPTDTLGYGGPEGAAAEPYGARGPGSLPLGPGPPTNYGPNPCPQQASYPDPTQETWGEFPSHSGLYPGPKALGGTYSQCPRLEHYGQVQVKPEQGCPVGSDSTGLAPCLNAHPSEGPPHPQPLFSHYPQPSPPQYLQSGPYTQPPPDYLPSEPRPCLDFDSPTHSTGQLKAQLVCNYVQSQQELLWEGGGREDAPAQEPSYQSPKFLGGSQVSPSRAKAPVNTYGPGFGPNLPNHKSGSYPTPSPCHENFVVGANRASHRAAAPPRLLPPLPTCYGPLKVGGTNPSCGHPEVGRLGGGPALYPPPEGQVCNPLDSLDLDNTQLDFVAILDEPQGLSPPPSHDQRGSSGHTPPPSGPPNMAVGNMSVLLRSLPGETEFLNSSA

exogenous Gli1 protein = test: Western blot of Gli1 protein levels in Gli1-transfected C3H10T1/2 cells; type: cell-based, human
BJ-hTERT cells = test: Cell viability assay; type: cell-based; conditions: noncancerous human skin fibroblasts, 40 µM, 72 h
Outline: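 Cells plated in 384-well format 24 h before dosing. A 10-mM DMSO stock was diluted in EMEM to 160 µM (4×) and added in triplicate to a final 40 µM. Incubated 68 h at 37 °C, then Alamar Blue for 4 h at 37 °C. Fluorescence read at ex 510 / em 590 nm; viability expressed relative to DMSO control wells.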

C3H10T1/2 cells = test: Toxicity towards C3H10T1/2 cells in the reporter assay; type: cell-based, mouse; conditions: data not shown
endogenous Gli1 = test: Gli-mediated transcription reporter assay in Rh30 cells; type: cell-based; conditions: Rh30 cells without cotransfection of exogenous Gli1, 24 h, 10, 20 or 40 µM
Outline: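 Rh30 cells were grown in RPMI-1640 with 10% FBS at 37 °C, 5% CO2. At about 70% confluence they were transfected overnight with GliLuc-BS (500 ng/mL) and pRL-CMV (2.5 ng/mL) using Fugene6. Cells were replated, then dosed 18 h later for 24 h. Lysates were read by dual luciferase (firefly/Renilla). DMSO = 0% inhibition; triplicates, SE shown.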

[1] = Stability of compounds in C3H10T1/2 cell cultures; type: in vitro ADME, mouse; conditions: 24 hours

CC(C(=O)NCCc1ccc(O)cc1)c1cccc(C(=O)c2ccccc2)c1 (racemic) [Compound 37, (±)-2-(3-Benzoylphenyl)-N-(4-hydroxyphenethyl)propanamide]
inhibition of Gli1-mediated transcription (Gli-reporter activity), in words (human Gli1): lower activity than did 36

CC(C)Cc1ccc(C(C)C(=O)NCCc2ccc(O)cc2)cc1 (stereo not drawn) [Compound 34, N-(4-Hydroxyphenethyl)-2-(4-isobutylphenyl)propanamide]
inhibition of Gli1-mediated transcription (Gli-reporter activity), in words (human Gli1): modest inhibition

C[C@H](C(=O)NCCc1ccc(O)cc1)c1cccc(C(=O)c2ccccc2)c1 [Compound 36, (S)-2-(3-Benzoylphenyl)-N-(4-hydroxyphenethyl)propanamide]
exogenous Gli1 protein level (exogenous Gli1 protein): not reduced
cell viability / toxicity, BJ-hTERT (BJ-hTERT cells): without showing toxicity
toxicity towards the C3H10T1/2 cells (C3H10T1/2 cells): minimal toxicity as compared to 32
inhibition of Gli-reporter activity in Rh30 cells, in words (endogenous Gli1): downregulated
stability in the C3H10T1/2 cell cultures [1]: stable
inhibition of Gli1-mediated transcription (Gli-reporter activity), in words (human Gli1): high activity

COc1ccc2cc([C@@H](C)C(=O)NCCc3ccc(O)cc3)ccc2c1 [Compound 38, (R)-N-(4-Hydroxyphenethyl)-2-(6-methoxynaphthalen-2-yl)propanamide]
inhibition of Gli1-mediated transcription (Gli-reporter activity), in words (human Gli1): lower activity than did 35

C[C@H](C(=O)NCCc1ccc(O)cc1)c1cccc(C(O)c2ccccc2)c1 (stereo partly drawn) [Compound 39, (2S)-2-(3-(Hydroxy(phenyl)methyl)phenyl)-N-(4-hydroxyphenethyl)propanamide]
inhibition of Gli1-mediated transcription (Gli-reporter activity), in words (human Gli1): less potent than 36

C[C@H](C(=O)NCCc1ccc(O)cc1)c1cccc(Cc2ccccc2)c1 [Compound 40, (S)-2-(3-Benzylphenyl)-N-(4-hydroxyphenethyl)propanamide]
inhibition of Gli1-mediated transcription (Gli-reporter activity), in words (human Gli1): less potent than 36

O=C(Cc1ccccc1Oc1ccccc1)NCCc1ccc(O)cc1 [Compound 41, N-(4-Hydroxyphenethyl)-2-(2-phenoxyphenyl)acetamide]
inhibition of Gli1-mediated transcription (Gli-reporter activity), in words (human Gli1): decreased activity

O=C(Cc1cccc(Oc2ccccc2)c1)NCCc1ccc(O)cc1 [Compound 42, N-(4-Hydroxyphenethyl)-2-(3-phenoxyphenyl)acetamide]
inhibition of Gli1-mediated transcription (Gli-reporter activity), in words (human Gli1): equipotent

O=C(Cc1ccc(Oc2ccccc2)cc1)NCCc1ccc(O)cc1 [Compound 43, N-(4-Hydroxyphenethyl)-2-(4-phenoxyphenyl)acetamide]
inhibition of Gli1-mediated transcription (Gli-reporter activity), in words (human Gli1): equipotent

C[C@H](C(=O)NCCc1ccc(O)c(O)c1)c1cccc(C(=O)c2ccccc2)c1 [Compound 50, (S)-2-(3-Benzoylphenyl)-N-(3,4-dihydroxyphenethyl)propanamide]
stability in the C3H10T1/2 cell cultures [1]: significant degradation

C[C@H](C(=O)NCc1ccc(O)cc1)c1cccc(C(=O)c2ccccc2)c1 [Compound 53, (S)-2-(3-Benzoylphenyl)-N-((4-hydroxyphenyl)methyl)propanamide]
inhibition of Gli1-mediated transcription (Gli-reporter activity), in words (human Gli1): decreased activity

C[C@H](C(=O)Nc1ccc(O)cc1)c1cccc(C(=O)c2ccccc2)c1 [Compound 54, (S)-2-(3-Benzoylphenyl)-N-(4-hydroxyphenyl)propanamide]
inhibition of Gli1-mediated transcription (Gli-reporter activity), in words (human Gli1): decreased activity

C[C@H](CNC(=O)c1ccc(O)cc1)c1cccc(C(=O)c2ccccc2)c1 [Compound 55, (S)-N-(2-(3-Benzoylphenyl)propyl)-4-hydroxybenzamide]
inhibition of Gli1-mediated transcription (Gli-reporter activity), in words (human Gli1): better activity

C[C@H](CNC(=O)CCc1ccc(O)cc1)c1cccc(C(=O)c2ccccc2)c1 [Compound 56, (S)-N-(2-(3-Benzoylphenyl)propyl)-3-(4-hydroxyphenyl)propanamide]
inhibition of Gli1-mediated transcription (Gli-reporter activity), in words (human Gli1): modest increase in the potency

COc1ccc(C(=O)NC[C@@H](C)c2cccc(C(=O)c3ccccc3)c2)cc1 [Compound 57, (S)-N-(2-(3-Benzoylphenyl)propyl)-4-methoxybenzamide]
inhibition of Gli1-mediated transcription (Gli-reporter activity), in words (human Gli1): retained the activity

COc1ccc(COC[C@@H](C)c2cccc(C(=O)c3ccccc3)c2)cc1 [Compound 58, (S)-(3-(1-(4-Methoxybenzyloxy)propan-2-yl)phenyl)(phenyl)methanone]
inhibition of Gli1-mediated transcription (Gli-reporter activity), in words (human Gli1): almost no activity

C[C@H](CNC(=O)Nc1ccc(O)cc1)c1cccc(C(=O)c2ccccc2)c1 [Compound 59, (S)-1-(2-(3-Benzoylphenyl)propyl)-3-(4-hydroxyphenyl)urea]
cell viability / toxicity, BJ-hTERT (BJ-hTERT cells): toxic
inhibition of Gli1-mediated transcription (Gli-reporter activity), in words (human Gli1): comparable to that of 36

C[C@H](CNC(=O)NCCc1ccc(O)cc1)c1cccc(C(=O)c2ccccc2)c1 [Compound 60, (S)-1-(2-(3-Benzoylphenyl)propyl)-3-(4-hydroxyphenethyl)urea]
cell viability / toxicity, BJ-hTERT (BJ-hTERT cells): toxic
inhibition of Gli1-mediated transcription (Gli-reporter activity), in words (human Gli1): comparable to that of 36

C[C@H](COC(=O)Nc1ccc(O)cc1)c1cccc(C(=O)c2ccccc2)c1 [Compound 61, (S)-2-(3-Benzoylphenyl)propyl 4-hydroxyphenylcarbamate]
inhibition of Gli1-mediated transcription (Gli-reporter activity), in words (human Gli1): substantially decreased the activity

C[C@H](COC(=O)NCCc1ccc(O)cc1)c1cccc(C(=O)c2ccccc2)c1 [Compound 62, (S)-2-(3-Benzoylphenyl)propyl 4-hydroxyphenethylcarbamate]
inhibition of Gli1-mediated transcription (Gli-reporter activity), in words (human Gli1): substantially decreased the activity

CCCN(CCc1ccc(O)cc1)C(=O)[C@@H](C)c1cccc(C(=O)c2ccccc2)c1 [Compound 63, (S)-2-(3-Benzoylphenyl)-N-(4-hydroxyphenethyl)-N-propylpropanamide]
exogenous Gli1 protein level (exogenous Gli1 protein): not reduced
cell viability / toxicity, BJ-hTERT (BJ-hTERT cells): without showing toxicity
inhibition of Gli-reporter activity in Rh30 cells, in words (endogenous Gli1): downregulated
stability in the C3H10T1/2 cell cultures [1]: stable

C[C@H](C(=O)N(CCc1ccc(O)cc1)CCc1ccc(O)cc1)c1cccc(C(=O)c2ccccc2)c1 [Compound 65, (S)-2-(3-Benzoylphenyl)-N,N-bis(4-hydroxyphenethyl)propanamide]
stability in the C3H10T1/2 cell cultures [1]: stable
inhibition selectivity of Gli1-mediated transcription over Gli2-mediated transcription (human Gli1; C3H10T1/2 cells, from IC50 values): least selective

(S)-2-(3-Benzoylphenyl)-N-(2-hydroxyphenethyl)propanamide [Compound 44]
inhibition of Gli1-mediated transcription (Gli-reporter activity), in words (human Gli1): slightly decreased at 20 µM

(S)-2-(3-Benzoylphenyl)-N-(3-hydroxy-4-methoxyphenethyl)propanamide [Compound 52]
inhibition of Gli1-mediated transcription (Gli-reporter activity), in words (human Gli1): reduced the activity by about half

(S)-2-(3-Benzoylphenyl)-N-(4-chlorophenethyl)propanamide [Compound 49]
inhibition of Gli1-mediated transcription (Gli-reporter activity), in words (human Gli1): slightly lower activity than 36

(S)-2-(3-Benzoylphenyl)-N-(4-hydroxy-3-methoxyphenethyl)propanamide [Compound 51]
inhibition of Gli1-mediated transcription (Gli-reporter activity), in words (human Gli1): reduced the activity by about half

(S)-2-(3-Benzoylphenyl)-N-(4-methoxyphenethyl)propanamide [Compound 47]
inhibition of Gli1-mediated transcription (Gli-reporter activity), in words (human Gli1): decrease in the activity

(S)-2-(3-Benzoylphenyl)-N-phenethylpropanamide [Compound 48]
inhibition of Gli1-mediated transcription (Gli-reporter activity), in words (human Gli1): significantly lower activity than 36
